Measured values as given in ChEMBL document CHEMBL1130274, “Fibrinogen receptor (GPIIb-IIIa) antagonists derived from 5,6-bicyclic templates. Amidinoindoles, amidinoindazoles, and amidinobenzofurans containing the N-alpha-sulfonamide carboxylic acid function as potent platelet aggregation inhibitors” (J Med Chem, 1997).

Key:
Assay type in all cases: protein-complex assay
[1] = molecular target: Integrin alpha-IIb/beta-3 (Homo sapiens, UniProt P05106+P08514); experiment: Inhibitory activity of fibrinogen binding to purified immobilized glycoprotein (fibrinogen receptor).
Sequence of Integrin alpha-IIb/beta-3 (P05106 27-788 limits assumed): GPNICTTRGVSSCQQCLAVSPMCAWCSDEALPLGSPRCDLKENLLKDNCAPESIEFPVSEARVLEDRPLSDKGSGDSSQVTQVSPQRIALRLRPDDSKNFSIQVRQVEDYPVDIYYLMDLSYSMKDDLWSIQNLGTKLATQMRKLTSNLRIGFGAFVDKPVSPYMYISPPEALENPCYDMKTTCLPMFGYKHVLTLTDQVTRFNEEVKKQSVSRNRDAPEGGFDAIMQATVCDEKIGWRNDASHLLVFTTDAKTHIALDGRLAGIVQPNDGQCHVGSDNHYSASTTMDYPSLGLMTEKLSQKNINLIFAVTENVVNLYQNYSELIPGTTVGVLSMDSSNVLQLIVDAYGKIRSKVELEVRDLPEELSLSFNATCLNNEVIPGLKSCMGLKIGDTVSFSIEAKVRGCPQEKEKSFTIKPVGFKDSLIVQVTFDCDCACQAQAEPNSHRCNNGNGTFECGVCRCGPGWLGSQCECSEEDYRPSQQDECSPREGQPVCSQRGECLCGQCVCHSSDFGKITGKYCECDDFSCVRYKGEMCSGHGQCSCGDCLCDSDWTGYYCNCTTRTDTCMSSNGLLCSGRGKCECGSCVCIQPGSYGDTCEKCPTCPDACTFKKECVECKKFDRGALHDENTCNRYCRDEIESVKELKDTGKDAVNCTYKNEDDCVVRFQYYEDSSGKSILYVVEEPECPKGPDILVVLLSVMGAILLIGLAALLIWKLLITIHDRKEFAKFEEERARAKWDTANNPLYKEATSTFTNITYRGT
Sequence of Integrin alpha-IIb/beta-3 (P08514 32-887 limits assumed): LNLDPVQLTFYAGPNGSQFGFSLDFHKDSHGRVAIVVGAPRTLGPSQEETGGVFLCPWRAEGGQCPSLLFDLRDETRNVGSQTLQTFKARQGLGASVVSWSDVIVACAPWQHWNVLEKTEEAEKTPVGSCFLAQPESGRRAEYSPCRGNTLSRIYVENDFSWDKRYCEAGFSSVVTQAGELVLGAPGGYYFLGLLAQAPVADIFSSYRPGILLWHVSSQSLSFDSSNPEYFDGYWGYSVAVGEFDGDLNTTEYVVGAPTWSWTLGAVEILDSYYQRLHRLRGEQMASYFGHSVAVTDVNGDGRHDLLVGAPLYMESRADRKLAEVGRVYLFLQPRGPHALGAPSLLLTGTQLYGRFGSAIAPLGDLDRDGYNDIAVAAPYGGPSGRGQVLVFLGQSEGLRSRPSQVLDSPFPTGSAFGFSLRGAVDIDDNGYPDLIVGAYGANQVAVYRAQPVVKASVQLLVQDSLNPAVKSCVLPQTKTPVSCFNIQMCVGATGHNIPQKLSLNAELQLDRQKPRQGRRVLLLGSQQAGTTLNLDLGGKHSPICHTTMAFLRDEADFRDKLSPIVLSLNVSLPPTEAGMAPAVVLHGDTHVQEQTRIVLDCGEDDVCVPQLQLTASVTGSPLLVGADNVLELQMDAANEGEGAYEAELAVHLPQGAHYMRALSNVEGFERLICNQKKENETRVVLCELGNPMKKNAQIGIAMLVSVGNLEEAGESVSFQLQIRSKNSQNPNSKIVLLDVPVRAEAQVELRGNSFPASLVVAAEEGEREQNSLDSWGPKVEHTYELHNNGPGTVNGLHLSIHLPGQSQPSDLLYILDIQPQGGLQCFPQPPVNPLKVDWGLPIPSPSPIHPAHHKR
Sequence of Integrin alpha-IIb/beta-3 (P08514 891-1039 limits assumed): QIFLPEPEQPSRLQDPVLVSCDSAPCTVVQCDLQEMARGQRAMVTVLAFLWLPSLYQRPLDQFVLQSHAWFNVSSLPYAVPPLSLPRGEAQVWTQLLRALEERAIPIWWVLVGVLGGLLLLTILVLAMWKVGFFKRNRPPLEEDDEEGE

Integrin alpha-V/beta-3 [2] = molecular target: T1, Integrin alpha-V/beta-3 (Homo sapiens, UniProt P05106+P06756); experiment: Inhibition of vitronectin binding to the purified immobilized vitronectin receptor (alpha v, beta 3).
T1 sequence (P05106 27-788 limits assumed): as the sequence (P05106 27-788 limits assumed) above
T1 sequence (P06756 31-889 limits assumed): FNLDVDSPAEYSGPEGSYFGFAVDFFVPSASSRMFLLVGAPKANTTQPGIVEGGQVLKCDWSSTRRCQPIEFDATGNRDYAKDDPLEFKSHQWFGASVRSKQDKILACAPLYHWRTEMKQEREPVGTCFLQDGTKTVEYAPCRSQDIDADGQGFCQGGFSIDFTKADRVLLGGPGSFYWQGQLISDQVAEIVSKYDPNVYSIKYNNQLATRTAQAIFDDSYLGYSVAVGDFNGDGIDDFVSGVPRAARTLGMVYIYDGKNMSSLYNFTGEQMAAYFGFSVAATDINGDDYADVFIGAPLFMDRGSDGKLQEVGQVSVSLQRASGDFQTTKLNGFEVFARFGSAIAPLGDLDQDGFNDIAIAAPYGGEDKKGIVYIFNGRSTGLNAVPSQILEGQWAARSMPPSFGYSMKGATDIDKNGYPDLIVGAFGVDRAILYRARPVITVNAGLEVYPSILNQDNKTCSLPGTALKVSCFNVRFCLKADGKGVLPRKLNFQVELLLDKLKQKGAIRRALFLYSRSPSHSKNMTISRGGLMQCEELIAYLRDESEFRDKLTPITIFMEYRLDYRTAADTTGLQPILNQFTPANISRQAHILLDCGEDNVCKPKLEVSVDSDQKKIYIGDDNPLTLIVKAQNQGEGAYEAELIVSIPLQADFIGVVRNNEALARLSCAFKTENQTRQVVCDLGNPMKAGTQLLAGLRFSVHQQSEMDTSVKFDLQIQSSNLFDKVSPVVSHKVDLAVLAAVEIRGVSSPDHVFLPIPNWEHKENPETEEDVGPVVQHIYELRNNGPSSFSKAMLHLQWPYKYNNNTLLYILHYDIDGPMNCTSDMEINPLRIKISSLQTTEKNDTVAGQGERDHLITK
T1 sequence (P06756 891-1048 limits assumed): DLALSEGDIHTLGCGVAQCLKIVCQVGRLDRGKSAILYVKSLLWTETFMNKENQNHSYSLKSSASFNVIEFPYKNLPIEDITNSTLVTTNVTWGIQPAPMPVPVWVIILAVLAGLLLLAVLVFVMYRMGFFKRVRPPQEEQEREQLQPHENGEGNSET
In short: (§1)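 Solid-phase microtiter assay. Purified integrin (GPIIb-IIIa or αvβ3) was coated at 1 μg/well overnight at 4 °C in Tris pH 7.4 buffer with CaCl2, then blocked with 35 mg/mL BSA for 2–3 h. Biotinylated fibrinogen or vitronectin (20 nM final) plus compound was incubated 3 h at room temperature. Bound ligand was detected with alkaline phosphatase anti-biotin antibody and pNPP at 405 nm.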

Integrin alpha-V/beta-3 [3] = molecular target: T1, Integrin alpha-V/beta-3; experiment: Inhibition of vitronectin binding to purified immobilized vitronectin receptor alpha v beta3; in short: as §1

An IC50 [1] of 0.04 µM and an IC50 (Integrin alpha-V/beta-3 [2]) greater than 100 µM were found for `N=C(N)c1ccc2oc(C(=O)NCCC(=O)NC[C@H](N)C(=O)O)cc2c1` in this work.

An IC50 [1] of 0.2 µM and an IC50 (Integrin alpha-V/beta-3 [2]) greater than 100 µM were found for `N=C(N)c1ccc2oc(C(=O)NCCC(=O)NC(CC(=O)O)c3ccc(F)c(F)c3)cc2c1` (stereo not given) in this work.

An IC50 [1] of 0.04 µM and an IC50 (Integrin alpha-V/beta-3 [2]) of 100 µM were found for `N=C(N)c1ccc2oc(C(=O)NCCC(=O)NC(CC(=O)O)c3cccnc3)cc2c1` (stereo not given) in this work.

An IC50 [1] of 0.002 µM and an IC50 (Integrin alpha-V/beta-3 [2]) greater than 100 µM were found for `CN(C)c1cccc2c(S(=O)(=O)N[C@@H](CNC(=O)CCNC(=O)c3cc4cc(C(=N)N)ccc4o3)C(=O)O)cccc12` in this work.

An IC50 [1] of 0.002 µM and an IC50 (Integrin alpha-V/beta-3 [2]) greater than 100 µM were found for `CCCCS(=O)(=O)NC(CNC(=O)CCNC(=O)c1c[nH]c2cc(C(=N)N)ccc12)C(=O)O` (stereo not given) in this work.

An IC50 [1] of 0.002 µM and an IC50 (Integrin alpha-V/beta-3 [2]) greater than 100 µM were found for `CCCCS(=O)(=O)NC(CNC(=O)CCNC(=O)c1[nH]nc2cc(C(=N)N)ccc12)C(=O)O` (stereo not given) in this work.

An IC50 [1] of 1 µM was found for `N=C(N)c1ccc2[nH]c(C(=O)NCCC(=O)NC(CC(=O)O)c3ccccc3)cc2c1` (stereo not given) in this work.

An IC50 [1] of 0.04 µM and an IC50 (Integrin alpha-V/beta-3 [2]) greater than 100 µM were found for `C#CC(CC(=O)O)NC(=O)CCNC(=O)c1cc2cc(C(=N)N)ccc2o1` (stereo not given) in this work.

An IC50 [1] of 6 µM was found for `N=C(N)c1ccc2[nH]c(C(=O)N3CCC(C(=O)NC(CC(=O)O)c4ccccc4)CC3)cc2c1` (stereo not given) in this work.

An IC50 [1] of 10 µM was found for `N=C(N)c1ccc2[nH]c(C(=O)NCC(=O)NC(CC(=O)O)c3ccccc3)cc2c1` (stereo not given) in this work.

An IC50 [1] of 0.3 µM was found for `N=C(N)c1ccc2oc(C(=O)NCC(=O)NC(CC(=O)O)c3ccccc3)cc2c1` (stereo not given) in this work.

An IC50 [1] of 0.125 µM and an IC50 (Integrin alpha-V/beta-3 [2]) greater than 100 µM were found for `N=C(N)c1ccc2oc(C(=O)NCCC(=O)NC(CC(=O)O)c3cc(F)ccc3F)cc2c1` (stereo not given) in this work.

An IC50 [1] of 0.02 µM and an IC50 (Integrin alpha-V/beta-3 [2]) greater than 100 µM were found for `CC(CC(=O)NC(CC(=O)O)c1ccccc1)NC(=O)c1cc2cc(C(=N)N)ccc2o1` (stereo not given) in this work.

An IC50 [1] of 1 µM was found for `N=C(N)c1ccc2oc(C(=O)N3CCC[C@@H]3C(=O)NC(CC(=O)O)c3ccccc3)cc2c1` (stereo not given in full) in this work.

An IC50 [1] of 0.002 µM and an IC50 (Integrin alpha-V/beta-3 [2]) greater than 100 µM were found for `CCCCS(=O)(=O)N[C@@H](CNC(=O)CCNC(=O)c1cc2cc(C(=N)N)ccc2o1)C(=O)O` in this work.

An IC50 [1] of 0.02 µM and an IC50 (Integrin alpha-V/beta-3 [3]) greater than 100 µM were found for `CN(CCC(=O)NC(CC(=O)O)c1ccccc1)C(=O)c1cc2cc(C(=N)N)ccc2[nH]1` (stereo not given) in this work.

An IC50 [1] of 0.15 µM and an IC50 (Integrin alpha-V/beta-3 [2]) of 60 µM were found for `N=C(N)c1ccc2oc(C(=O)NCCC(=O)NC(CC(=O)O)c3ccccc3)cc2c1` (stereo not given) in this work.

An IC50 [1] of 0.15 µM and an IC50 (Integrin alpha-V/beta-3 [2]) greater than 100 µM were found for `CN(CCC(=O)NC(CC(=O)O)c1ccccc1)C(=O)c1cc2cc(C(=N)N)ccc2o1` (stereo not given) in this work.

An IC50 [1] of 2.5 µM and an IC50 (Integrin alpha-V/beta-3 [2]) of 125 µM were found for `CC(CC(=O)NC(CC(=O)O)c1ccccc1)NC(=O)c1cc2cc(C(=N)N)ccc2[nH]1` (stereo not given) in this work.

An IC50 [1] of 0.04 µM and an IC50 (Integrin alpha-V/beta-3 [2]) greater than 100 µM were found for `N=C(N)c1ccc2oc(C(=O)NCCC(=O)NC(CC(=O)O)C(F)(F)F)cc2c1` (stereo not given) in this work.

An IC50 [1] of 50 µM was found for `N=C(N)c1ccc2[nH]c(C(=O)Nc3cccc(C(=O)NC(CC(=O)O)c4ccccc4)c3)cc2c1` (stereo not given) in this work.

An IC50 [1] of 0.5 µM was found for `N=C(N)c1ccc2oc(C(=O)N3Cc4ccccc4CC3C(=O)NC(CC(=O)O)c3ccccc3)cc2c1` (stereo not given) in this work.

An IC50 [1] of 0.002 µM and an IC50 (Integrin alpha-V/beta-3 [2]) greater than 100 µM were found for `N=C(N)c1ccc2oc(C(=O)NCCC(=O)NC[C@H](NS(=O)(=O)c3ccc(I)cc3)C(=O)O)cc2c1` in this work.

An IC50 [1] of 0.1 µM and an IC50 (Integrin alpha-V/beta-3 [2]) greater than 100 µM were found for `N=C(N)c1ccc2oc(C(=O)NCCC(=O)NC(CC(=O)O)c3cc(F)cc(F)c3)cc2c1` (stereo not given) in this work.

An IC50 [1] of 10 µM was found for `N=C(N)c1ccc2[nH]c(C(=O)NC(CC(=O)NC(CC(=O)O)c3ccccc3)C(F)(F)F)cc2c1` (stereo not given) in this work.

An IC50 [1] of 0.02 µM and an IC50 (Integrin alpha-V/beta-3 [2]) greater than 100 µM were found for `N=C(N)c1ccc2oc(C(=O)NCCC(=O)NCCC(=O)O)cc2c1` in this work.

An IC50 [1] of 10 µM was found for `CN(CC(=O)NC(CC(=O)O)c1ccccc1)C(=O)c1cc2cc(C(=N)N)ccc2[nH]1` (stereo not given) in this work.

An IC50 [1] of 0.0018 µM and an IC50 (Integrin alpha-V/beta-3 [2]) greater than 100 µM were found for `N=C(N)c1ccc2oc(C(=O)NCCC(=O)NC[C@H](NS(=O)(=O)c3ccccc3)C(=O)O)cc2c1` in this work.

An IC50 [1] of 0.04 µM was found for `COc1ccc(C(CC(=O)O)NC(=O)CCNC(=O)c2cc3cc(C(=N)N)ccc3o2)cc1OC` (stereo not given) in this work.

An IC50 [1] greater than 100 µM was found for `CC(C)(NC(=O)c1cc2cc(C(=N)N)ccc2[nH]1)C(=O)NC(CC(=O)O)c1ccccc1` (stereo not given) in this work.

An IC50 [1] of 0.4 µM was found for `N=C(N)c1ccc2oc(C(=O)N3CCCC(C(=O)NC(CC(=O)O)c4ccccc4)C3)cc2c1` (stereo not given) in this work.
